We go through three compounds from ChEMBL document CHEMBL3822423 (J Med Chem, 2016).

The structures appear in SMILES notation. In brackets after ≈: the same amount, converted by molar mass. Activity calls are given as the source filed them. No cut-off for these calls is given here.

One may read the MIC as the least concentration at which growth counts as inhibited. A lower MIC goes with inhibition by little substance. The IC50 is the point on the concentration scale where inhibition reaches its midpoint.

Data set [1] deals with Staphylococcus aureus. Description: Antibacterial activity against methicillin-resistant Staphylococcus aureus N315 after 18 to 24 hrs. In kind it is functional.
A short description of data set [2]: Cytotoxicity against rat PC12 cells assessed as reduction in cell viability at 128 ug/mL after 72 hrs by MTT assay. To be noted: pc-12, 72 h. Format: cell-based. The method in brief: (§1)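 PC12 and human hepatocyte LO2 cells were exposed to compound at 8–512 µg/mL in twofold steps. Viability was read by colorimetric MTT assay, with norfloxacin as positive control. Each value is the mean of three replicates.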
A general note: Formazan colour is commonly taken as a measure of viable cells.

The subject of data set [3] is Staphylococcus aureus. Put plainly: Antibacterial activity against Staphylococcus aureus ATCC 25923 after 18 to 24 hrs. In kind it is functional.
In data set [4] the test system is Pseudomonas aeruginosa. Put plainly: Antibacterial activity against Pseudomonas aeruginosa ATCC 9027 after 18 to 24 hrs. Format: functional.
Data set [5] concerns Micrococcus luteus. Description: Antibacterial activity against Micrococcus luteus ATCC 4698 after 18 to 24 hrs. Format: functional. The settings on record: NCTC 2665.
A short description of data set [6]: Antibacterial activity against Eberthella typhosa ATCC 14028 after 18 to 24 hrs. Format: functional.
Data set [7] in a line: Cytotoxicity against human LO2 cells assessed as reduction in cell viability at 128 ug/mL after 72 hrs by MTT assay. In kind it is cell-based. To be noted: l02, 72 h. The method, boiled down: as §1
Data set [8] deals with Calf thymus DNA. Put plainly: Binding affinity to calf thymus double stranded DNA assessed as hypochromic effect in absence of Mg2+ ion by […] spectroscopic analysis. Format: nucleic-acid assay. To be noted: Bos taurus.
The subject of data set [9] is Bacillus spizizenii. Description: Antibacterial activity against Bacillus subtilis ATCC 6633 after 18 to 24 hrs. In kind it is functional.
Data set [10] concerns Escherichia coli. Description: Antibacterial activity against Escherichia coli ATCC 25922 after 18 to 24 hrs. Format: functional.
Data set [11] in a line: Cytotoxicity against rat PC12 cells assessed as reduction in cell viability at 256 ug/mL after 72 hrs by MTT assay. Format: cell-based. To be noted: pc-12, 72 h. The method, boiled down: as §1
Data set [12] in a line: Cytotoxicity against human LO2 cells assessed as reduction in cell viability at 256 ug/mL after 72 hrs by MTT assay. To be noted: l02, 72 h. Format: cell-based. The method in brief:
as §1

Data set [13] can be described thus: Cytotoxicity against human LO2 cells assessed as cell viability at 512 ug/mL after 72 hrs by MTT assay. In kind it is cell-based. To be noted: l02, 72 h. The method, boiled down: as §1
Data set [14] in a line: Inhibition of Escherichia coli DNA gyrase assessed as reduction in enzyme-mediated supercoiling of pBR322 DNA after 1.5 hrs by agarose gel electrophoresis method.
In data set [15] the test system is Bacillus. Description: Antibacterial activity against Bacillus proteus ATCC 13315 after 18 to 24 hrs. In kind it is functional.
Data set [16] has as its target T1, Albumin (Homo sapiens, UniProt P02768). Put plainly: Binding affinity to human serum albumin at pH 7.4 at 288 K by Scatchard plot analysis. In kind it is ADME. The settings on record: isolated protein. The method, boiled down: (§2)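 Scatchard treatment of the HSA fluorescence-quenching titration in pH 7.4 solution (excitation 295 nm) at each temperature. It gave the binding constant Kb and the number of binding sites n, with fit correlation R and SD.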

For data set [17], the system named is Staphylococcus aureus. Put plainly: Binding affinity to methicillin-resistant Staphylococcus aureus double stranded genomic DNA assessed as hypochromic effect by spectroscopic analysis. The method in brief: (§3)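 MRSA genomic DNA stock was quantified by absorbance at 260 nm, using ε260 = 6600 L mol⁻¹ cm⁻¹ (as molarity of phosphate). Purity was checked by the A260/A280 ratio.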

The nature of data set [18]: Cytotoxicity against rat PC12 cells assessed as cell viability at 512 ug/mL after 72 hrs by MTT assay. In kind it is cell-based. The settings on record: pc-12, 72 h. The method in brief:
as §1

Data set [19] deals with Staphylococcus aureus. Description: Antibacterial activity against methicillin/quinolone-resistant Staphylococcus aureus ATCC 700699. In kind it is functional.
In data set [20] the test system is Staphylococcus aureus. Put plainly: Binding affinity to methicillin-resistant Staphylococcus aureus […] genomic DNA assessed as decrease in fluorescence intensity at 2 x 10^-5M at 294 K by spectrofluorometric analysis. The method, boiled down: as §3
Data set [21] deals with Staphylococcus aureus. Put plainly: Binding affinity to methicillin-resistant Staphylococcus aureus double stranded genomic DNA assessed as decrease in fluorescence intensity at 2.23 x 10^-5M in presence of 20 x 10^-5 M Cu2+ ions by spectrofluorometric analysis. The method, boiled down:
as §3

The nature of data set [22]: Cytotoxicity against human LO2 cells assessed as cell viability at <512 ug/mL after 72 hrs by MTT assay relative to control. Format: cell-based, L02. The settings on record: read-out: Activity. The method in brief:
as §1

In data set [23] the test system is Staphylococcus aureus. Put plainly: Binding affinity to methicillin-resistant Staphylococcus aureus double stranded genomic DNA assessed as decrease in fluorescence intensity in absence of Cu2+ ions by spectrofluorometric analysis. The method, boiled down: as §3
The nature of data set [24]: Binding affinity to 4.69 x 10^-5 M Cu2+ at 2.23 x 10^-5 M at pH 7.4 by spectrofluorimetric method.
For data set [25], the system named is Staphylococcus aureus. Put plainly: Binding affinity to methicillin-resistant Staphylococcus aureus double stranded genomic DNA assessed as decrease in fluorescence intensity at 2.23 x 10^-5 M in presence of 0.4 x 10^-6 M Cu2+ ions by spectrofluorometric analysis. The method, boiled down: as §3
Data set [26] has as its target T1, Albumin. Put plainly: Binding affinity to human serum albumin at pH 7.4 at 310 K by Scatchard plot analysis. In kind it is ADME. The settings on record: isolated protein. The method in brief: as §2
Data set [27] concerns Staphylococcus aureus. Description: Electrostatic binding to methicillin-resistant Staphylococcus aureus double stranded genomic DNA assessed as Stern-Volmer constant in presence of potassium iodide by steady state quenching analysis. The method in brief: as §3
The nature of data set [28]: Binding affinity to 0 to 6.03 x 10^-5 M Cu2+ assessed as 1:1 compound/metal ion complex formation at 2.23 x 10^-5 M at pH 7.4 by spectrofluorimetric method.
A short description of data set [29]: Cytotoxicity against rat PC12 cells assessed as cell viability at <512 ug/mL after 72 hrs by MTT assay relative to control. In kind it is cell-based, PC-12. The settings on record: read-out: Activity. The method, boiled down: as §1
For data set [30], the target named is T1, Albumin. Put plainly: Binding affinity to human serum albumin at pH 7.4 at 303 K by Scatchard plot analysis. The settings on record: isolated protein. In kind it is ADME. The method, boiled down:
as §2

For data set [31], the system named is Bacillus. Put plainly: Potency index, ratio of norfloxacin MIC to compound MIC for Bacillus proteus ATCC 13315. Format: functional.
The test system of data set [32] is Eberthella typhosa. Description: Potency index, ratio of norfloxacin MIC to compound MIC for Eberthella typhosa ATCC 14028. In kind it is functional.

T1 sequence (P02768 whole entry): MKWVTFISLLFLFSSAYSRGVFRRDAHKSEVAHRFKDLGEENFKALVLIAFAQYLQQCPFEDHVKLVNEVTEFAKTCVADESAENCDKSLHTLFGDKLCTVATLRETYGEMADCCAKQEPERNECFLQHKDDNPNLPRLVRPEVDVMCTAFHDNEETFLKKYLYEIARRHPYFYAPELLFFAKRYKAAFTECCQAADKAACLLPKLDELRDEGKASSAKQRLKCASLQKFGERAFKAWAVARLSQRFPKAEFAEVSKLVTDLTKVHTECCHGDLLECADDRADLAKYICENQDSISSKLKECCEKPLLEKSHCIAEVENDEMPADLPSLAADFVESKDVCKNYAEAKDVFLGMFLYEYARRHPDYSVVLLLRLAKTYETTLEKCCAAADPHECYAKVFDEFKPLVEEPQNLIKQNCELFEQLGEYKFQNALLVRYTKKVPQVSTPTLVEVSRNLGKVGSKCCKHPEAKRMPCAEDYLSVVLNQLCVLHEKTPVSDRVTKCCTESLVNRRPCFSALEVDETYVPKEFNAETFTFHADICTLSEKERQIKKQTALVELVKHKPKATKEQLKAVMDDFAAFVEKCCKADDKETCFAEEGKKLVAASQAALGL

For the compound `CCn1cc(C(=O)O)c(=O)c2cc(F)c(N3CCNCC3)cc21` [NORFLOXACIN], the MIC in [1] was 10.7 µg/mL (≈ 33.5 µM); in [3], 0.8 µg/mL (≈ 2.51 µM); in [4], 1.7 µg/mL (≈ 5.32 µM); in data set [5] it was 2.7 µg/mL (≈ 8.46 µM); in data set [6], 5.3 µg/mL (≈ 16.6 µM); in data set [9], 1.3 µg/mL (≈ 4.07 µM). Further, the MIC was 4.3 µg/mL (≈ 13.5 µM) in data set [10] and 13.3 µg/mL (≈ 41.6 µM) in [15]. Moreover, the Activity entry in data set [2] was “Toxic”; in data set [7], “Toxic”; in [8] it was 16%; in [11], “Toxic”; in data set [12] it was “Toxic”; in data set [13], “Toxic”. Further, the IC50 in data set [14] was determined as 18.2 µM.
In the case of `CCn1cc(-c2csc(N)n2)c(=O)c2cc(N3CCCC3)c(Cl)cc21`, the results for the Kb in data set [16], in data set [26] and in [30] were 0.726 ×10⁵ L/mol, 0.656 ×10⁵ L/mol and 0.701 ×10⁵ L/mol, respectively. Besides, the MIC in data set [1] was determined as 0.8 µg/mL (≈ 2.13 µM); in data set [3], 0.6 µg/mL (≈ 1.6 µM); in data set [4], 0.5 µg/mL (≈ 1.33 µM); in data set [5], 2.7 µg/mL (≈ 7.2 µM); in data set [6] it was 2 µg/mL (≈ 5.33 µM); in data set [19], 16 µg/mL (≈ 42.7 µM). The MIC in [9] was found to be 1.3 µg/mL (≈ 3.47 µM); in [10], 0.8 µg/mL (≈ 2.13 µM); in data set [15], 1 µg/mL (≈ 2.67 µM). The Activity entry in data set [2] is “Non-toxic”; in data set [17] it was 11.4%; in [7], “Non-toxic”; in data set [18] it was “Non-toxic”; in data set [11] it was “Non-toxic”; in data set [12], “Non-toxic”. In addition, in data set [13], the Activity result was “Non-toxic”. Further, the outcome in data set [20], in data set [21], in data set [24], in data set [25] and in [28] was Active. For the same compound, the viability at 72 h in [22] and in data set [29] was over 88% each time. The result in [23] was inactive. Moreover, the half-maximal inhibitory concentration (IC50) in data set [14] stood at 11.5 µM. Also, the KSV in data set [27] amounted to 30.1 M⁻¹.
Consider `CCn1cc(-c2csc(N)n2)c(=O)c2cc(F)c(F)cc21`, for which the MIC was found to be 213 µg/mL (≈ 694 µM) in [1]; 0.8 µg/mL (≈ 2.6 µM) in [3]; 78.6 µg/mL (≈ 256 µM) in data set [4]; 5.3 µg/mL (≈ 17.2 µM) in [5]; 1.2 µg/mL (≈ 3.9 µM) in data set [6]; 26.7 µg/mL (≈ 86.9 µM) in data set [9]. In addition, the values for the MIC in [10] and in data set [15] were 256 µg/mL (≈ 833 µM) and 0.6 µg/mL (≈ 1.95 µM), respectively. Further, the Ratio is 22 in data set [31] and 4 in [32].
